From ChEMBL document CHEMBL4613282, “Novel N-Substituted Benzomorphan-Based Compounds: From MOR-Agonist/DOR-Antagonist to Biased/Unbiased MOR Agonists” (ACS Med Chem Lett, 2020)
Calls of active or inactive are those of the source. No cut-off for these calls is given here.

Assays:
[1] = molecular target: Kappa-type opioid receptor (Cavia porcellus, UniProt P41144); test: Displacement of [3H]-U69,593 from KOR in guinea pig brain membranes incubated for 30 mins by liquid scintillation counting; format: cell membranes, Membrane
Chain of Kappa-type opioid receptor (P41144 whole entry): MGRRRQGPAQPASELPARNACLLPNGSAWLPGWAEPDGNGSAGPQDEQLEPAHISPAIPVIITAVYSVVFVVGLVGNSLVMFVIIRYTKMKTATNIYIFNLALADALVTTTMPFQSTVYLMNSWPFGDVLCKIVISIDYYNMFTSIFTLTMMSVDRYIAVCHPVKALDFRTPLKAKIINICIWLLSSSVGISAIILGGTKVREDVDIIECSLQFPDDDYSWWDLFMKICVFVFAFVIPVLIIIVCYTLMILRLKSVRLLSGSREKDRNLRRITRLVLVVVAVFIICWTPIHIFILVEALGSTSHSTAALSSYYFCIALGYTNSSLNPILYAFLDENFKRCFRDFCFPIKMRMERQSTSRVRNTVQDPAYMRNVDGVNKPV
Outline: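 KOR binding measured as [3H]U69,593 displacement. Ki as mean ± SEM of three separate experiments, each run in duplicate.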

[2] = molecular target: Mu-type opioid receptor (Rattus norvegicus, UniProt P33535); test: Displacement of [3H]-DAMGO from MOR in rat brain membranes incubated for 45 mins by liquid scintillation counting; format: cell membranes, Membrane
Chain of Mu-type opioid receptor (P33535 whole entry): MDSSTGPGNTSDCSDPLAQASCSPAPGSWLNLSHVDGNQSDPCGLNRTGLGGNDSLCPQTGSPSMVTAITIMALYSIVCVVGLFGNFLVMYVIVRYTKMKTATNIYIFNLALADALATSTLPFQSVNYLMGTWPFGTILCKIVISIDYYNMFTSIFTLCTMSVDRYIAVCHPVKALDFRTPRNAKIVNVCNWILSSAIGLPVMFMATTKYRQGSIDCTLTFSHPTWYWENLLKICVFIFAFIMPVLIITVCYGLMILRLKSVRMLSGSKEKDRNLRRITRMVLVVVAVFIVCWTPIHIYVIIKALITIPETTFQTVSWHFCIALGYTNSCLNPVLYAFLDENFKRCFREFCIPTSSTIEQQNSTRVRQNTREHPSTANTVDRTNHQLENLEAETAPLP
Outline: (§1)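 Ki as mean ± SEM of three separate experiments, each run in duplicate.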

[3] = molecular target: Delta-type opioid receptor (Rattus norvegicus, UniProt P33533); test: Displacement of [3H]DPDPE from DOR in rat brain membranes incubated for 45 mins by liquid scintillation counting; format: cell membranes, Membrane; outline: as §1
Chain of Delta-type opioid receptor (P33533 whole entry): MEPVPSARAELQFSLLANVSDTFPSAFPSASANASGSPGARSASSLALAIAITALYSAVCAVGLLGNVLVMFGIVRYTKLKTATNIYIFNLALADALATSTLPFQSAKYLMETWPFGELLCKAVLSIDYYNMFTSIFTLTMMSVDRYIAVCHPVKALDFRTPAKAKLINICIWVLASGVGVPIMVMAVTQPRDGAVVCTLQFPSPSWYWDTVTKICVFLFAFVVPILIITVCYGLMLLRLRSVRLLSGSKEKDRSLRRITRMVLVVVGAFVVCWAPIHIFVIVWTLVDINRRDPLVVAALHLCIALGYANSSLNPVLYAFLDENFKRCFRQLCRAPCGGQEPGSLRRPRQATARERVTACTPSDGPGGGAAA

[4] = molecular target: Mu-type opioid receptor (Homo sapiens) (UniProt P35372); test: Agonist activity at EE-tagged MOR (unknown origin) expressed in human HEK293 cells assessed as inhibition of forskolin-induced cAMP accumulation at 10 uM after 30 mins by GloSensor cAMP assay; format: functional, cell-based
Chain of Mu-type opioid receptor (Homo sapiens) (P35372 whole entry): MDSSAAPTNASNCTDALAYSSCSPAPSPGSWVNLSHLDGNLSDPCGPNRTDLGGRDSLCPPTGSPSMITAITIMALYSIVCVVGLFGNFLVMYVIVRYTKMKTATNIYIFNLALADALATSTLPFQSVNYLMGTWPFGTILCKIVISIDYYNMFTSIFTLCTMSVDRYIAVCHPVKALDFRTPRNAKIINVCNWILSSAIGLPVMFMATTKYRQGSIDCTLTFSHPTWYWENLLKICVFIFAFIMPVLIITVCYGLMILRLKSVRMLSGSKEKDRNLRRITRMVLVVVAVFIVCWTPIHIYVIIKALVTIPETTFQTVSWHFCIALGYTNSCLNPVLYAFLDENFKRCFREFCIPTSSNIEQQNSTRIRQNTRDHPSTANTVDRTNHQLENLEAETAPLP
Outline: (§2)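 HEK293 cells stably expressing MOR, stimulated with 50 μM forskolin in the presence of a range of compound concentrations, up to 10–5 M. Read-out is cAMP accumulation as % of maximum. Triplicate determinations in three independent experiments, mean ± SEM.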

[5] = test system: Mus musculus; test: Antihyperalgesic activity in sc dosed PGE2-induced CD1 mouse model of thermal hyperalgesia at 8 to 16 mg/kg, sc pretreated for 20 mins before PGE2 stimulation and measured after 10 mins by radiant heat […] method; format: functional, organism-based
[6] = molecular target: Mu-type opioid receptor (Homo sapiens) (UniProt P35372); test: Agonist activity at EE-tagged MOR (unknown origin) expressed in human HEK293 cells assessed as increase in ERK1/2 phosphorylation at 1 uM after 5 mins by Western blot analysis; format: cell-based
Outline: (§3)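 Serum-starved HEK293 cells stably expressing MOR exposed to 1 μM compound for 5, 10 or 15 min. Lysates run on 10% SDS-PAGE and immunoblotted for phospho-ERK1,2, with α-tubulin reprobe as loading check. […] Three independent experiments.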

[7] = molecular target: Mu-type opioid receptor (Homo sapiens) (UniProt P35372); test: Agonist activity at EE-tagged MOR (unknown origin) expressed in human HEK293 cells assessed as increase in ERK1/2 phosphorylation at 1 uM after 15 mins by Western blot analysis; format: cell-based; outline: as §3
[8] = Toxicity in PGE2-induced CD1 mouse model of thermal hyperalgesia assessed as effect on gastrointestinal transit at 8 to 16 mg/kg, sc dosed 30 mins before charcoal suspension administration and measured after 30 mins (reference value: 30 cm); format: organism-based; details: in vivo, 0.5 h
Outline: (§4)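 Run straight after the PGE2 hyperalgesia test, i.e. 30 min after s.c. dosing. Mice received 0.5% charcoal suspension intragastrically. Distance travelled by charcoal along the small intestine measured 30 min after ingestion. Mean ± SEM of 6–7 mice; one-way ANOVA with Bonferroni test versus the saline group.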

[9] = test system: Mus musculus; test: Antihyperalgesic activity in sc dosed PGE2-induced CD1 mouse model of thermal hyperalgesia assessed as increase in paw withdrawl latency pretreated with compound for 20 mins before PGE2 stimulation for 10 mins by radiant heat […] method; format: functional, organism-based
Outline: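 Mice given compound or solvent s.c. 20 min before intraplantar PGE2 or saline. Hindpaw withdrawal latency to radiant heat measured in the injected paw 10 min after the i.pl. injection. Test compounds dosed 8–16 mg/kg; morphine 1–3 mg/kg and LP1 1–4 mg/kg as comparators. One-way ANOVA with Bonferroni test.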

[10] = molecular target: Mu-type opioid receptor (Homo sapiens) (UniProt P35372); test: Biased agonist activity at EE-tagged MOR (unknown origin) expressed in human HEK293 cells assessed as increase in ERK1/2 phosphorylation levels at 1 uM after 15 mins by Western blot analysis; format: cell-based; outline: as §3
[11] = molecular target: Mu-type opioid receptor (Homo sapiens) (UniProt P35372); test: Agonist activity at EE-tagged MOR (unknown origin) expressed in human HEK293 cells assessed as inhibition of forskolin-induced cAMP accumulation at 10 uM after 30 mins by GloSensor cAMP assay relative to control; format: functional, cell-based; outline: as §2
[12] = test system: Mus musculus; test: Antinociceptive activity in Swiss […] mouse assessed as effect on tail flick latency at 2.5 to 7.5 mg/kg, ip after 90 mins by radiant heat tail-flick method; format: functional, organism-based
Outline: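 Mouse tail-flick test after 2.5–7.5 mg/kg i.p.; saline-treated group as control. Tail-flick latency (s) followed over 90 min. Mean ± SEM from 6–8 mice.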

[13] = Toxicity in PGE2-induced CD1 mouse model of thermal hyperalgesia assessed as effect on gastrointestinal transit at 4 mg/kg, sc dosed 30 mins before charcoal suspension administration and measured after 30 mins (reference value: 30 cm); format: organism-based; details: in vivo, 0.5 h; outline: as §4

SMILES | Ki [1] [nM] | Ki [2] [nM] | Ki [3] [nM] | further results
Cc1cc(C)c(NC(=O)CCN2CC[C@@]3(C)c4cc(O)ccc4C[C@@H]2[C@@H]3C)c(C)c1 | 313 | 43.7 | > 2000 | inhibition [4]: inactive
Cc1ccc(NC(=O)CCN2CC[C@@]3(C)c4cc(O)ccc4C[C@@H]2[C@@H]3C)c(C)c1 | 340 | 20.8 | 474 | Activity [5]: inactive; Activity [6]: Active; Activity [7]: inactive; Activity [8]: 30 cm; inhibition [4]: inactive
CN1CC[C@]23c4c5ccc(O)c4O[C@H]2[C@@H](O)C=C[C@H]3[C@H]1C5 | – | – | – | Activity [9]: Dose-dependent effect
Cc1cccc(C)c1N(Cc1ccccc1)C(=O)CCN1CC[C@@]2(C)c3cc(O)ccc3C[C@@H]1[C@@H]2C | > 3000 | 400 | > 5000 | –
CCc1cccc(C)c1N(Cc1ccccc1)C(=O)CCN1CC[C@@]2(C)c3cc(O)ccc3C[C@@H]1[C@@H]2C | 151 | 1540 | > 5000 | –
C[C@H]1[C@H]2Cc3ccc(O)cc3[C@]1(C)CCN2CCC(=O)N(Cc1ccccc1)c1ccccc1 | > 5000 | 606 | > 5000 | –
CCc1cccc(C)c1NC(=O)CCN1CC[C@@]2(C)c3cc(O)ccc3C[C@@H]1[C@@H]2C | 320 | 14.9 | 198 | Activity [5]: inactive; Activity [6]: Active; Activity [7]: inactive; Activity [8]: 30 cm; inhibition [4]: inactive
Cc1ccc(C)c(NC(=O)CCN2CC[C@@]3(C)c4cc(O)ccc4C[C@@H]2[C@@H]3C)c1 | 480 | 7.9 | 478 | Activity [10]: Active; inhibition [11]: 50%; Activity [12]: inactive; Activity [5]: inactive; Activity [8]: 30 cm
Cc1ccc(N(Cc2ccccc2)C(=O)CCN2CC[C@@]3(C)c4cc(O)ccc4C[C@@H]2[C@@H]3C)c(C)c1 | > 2000 | 165 | > 5000 | –
C[C@H]1[C@H]2Cc3ccc(O)cc3[C@]1(C)CCN2CCN(Cc1ccccc1)c1ccccc1 | > 3000 | 244 | > 1000 | –
Cc1cccc(C)c1NC(=O)CCN1CC[C@@]2(C)c3cc(O)ccc3C[C@@H]1[C@@H]2C | 252 | 7.4 | 277 | Activity [12]: inactive; Activity [5]: inactive; Activity [6]: Active; Activity [7]: inactive; Activity [8]: 30 cm; inhibition [4]: inactive
Oc1ccc2c3c1O[C@H]1c4[nH]c5ccccc5c4C[C@@]4(O)[C@@H](C2)N(CC2CC2)CC[C@]314 [NALTRINDOLE] | – | – | 0.83 | –
Cc1ccc(NCCN2CC[C@@]3(C)c4cc(O)ccc4C[C@@H]2[C@@H]3C)c(C)c1 | > 1000 | 129 | > 5000 | –
C[C@H]1[C@H]2Cc3ccc(O)cc3[C@]1(C)CCN2CCC(=O)Nc1ccccc1 | – | – | – | Activity [6]: Active; Activity [7]: inactive; Activity [13]: Toxic
Cc1cc(C)c(N(Cc2ccccc2)C(=O)CCN2CC[C@@]3(C)c4cc(O)ccc4C[C@@H]2[C@@H]3C)c(C)c1 | 444 | 504 | > 5000 | –
Cc1ccc(C)c(NCCN2CC[C@@]3(C)c4cc(O)ccc4C[C@@H]2[C@@H]3C)c1 | > 2000 | 182 | > 5000 | –
